Measured values from ChEMBL document CHEMBL3596197, “Synthesis, topoisomerase I and II inhibitory activity, cytotoxicity, and structure-activity relationship study of 2-phenyl- or hydroxylated 2-phenyl-4-aryl-5H-indeno[1,2-b]pyridines” (Bioorg Med Chem, 2015).
pIC50: −log10 of the molar value. Where a name gives a salt, the structure may show the parent alone.

Columns and labels:
[1] = biological target: T1, DNA topoisomerase 1 (Homo sapiens) (UniProt P11387); assay: Inhibition of human recombinant DNA topoisomerse 1 using pBR322 as substrate assessed as inhibition of conversion of supercoiled pBR322 to relaxed form at 100 uM after 30 mins by ethidium bromide staining-based electrophoresis analysis
T1 sequence (whole entry): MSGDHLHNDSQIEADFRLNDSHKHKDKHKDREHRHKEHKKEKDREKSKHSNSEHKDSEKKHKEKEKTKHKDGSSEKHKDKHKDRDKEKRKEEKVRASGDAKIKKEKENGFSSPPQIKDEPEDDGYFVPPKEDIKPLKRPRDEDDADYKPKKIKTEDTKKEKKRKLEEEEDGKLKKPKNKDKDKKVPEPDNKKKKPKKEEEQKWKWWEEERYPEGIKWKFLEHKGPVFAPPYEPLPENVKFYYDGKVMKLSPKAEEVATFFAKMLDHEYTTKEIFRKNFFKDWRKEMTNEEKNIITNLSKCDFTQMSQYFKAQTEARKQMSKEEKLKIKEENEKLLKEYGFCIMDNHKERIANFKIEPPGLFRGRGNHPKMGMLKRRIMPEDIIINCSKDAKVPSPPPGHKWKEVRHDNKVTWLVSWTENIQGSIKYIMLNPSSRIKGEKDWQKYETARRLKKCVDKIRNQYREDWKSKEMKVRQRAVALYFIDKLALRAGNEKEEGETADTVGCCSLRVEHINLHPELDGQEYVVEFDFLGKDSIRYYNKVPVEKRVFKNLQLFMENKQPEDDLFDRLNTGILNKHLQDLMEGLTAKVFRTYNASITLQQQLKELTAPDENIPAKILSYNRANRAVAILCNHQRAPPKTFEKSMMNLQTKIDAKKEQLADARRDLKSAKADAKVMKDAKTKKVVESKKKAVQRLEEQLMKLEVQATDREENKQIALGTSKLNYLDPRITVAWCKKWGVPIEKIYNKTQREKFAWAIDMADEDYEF
Outline: (§1)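 Relaxation of supercoiled pBR322 (100 ng) by 1 unit recombinant human topo I. Run at 37 °C for 30 min in 10 mM Tris-HCl pH 7.9, 150 mM NaCl, 0.1% BSA, 1 mM spermidine, 5% glycerol. Compounds from 20 mM DMSO stocks. Stopped with sarcosyl, then 1% agarose gel at 15 V for 7 h in TAE. Ethidium bromide stain, UV imaging, bands quantitated.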

[2] = biological target: T1, DNA topoisomerase 1 (Homo sapiens); assay: Inhibition of human recombinant DNA topoisomerse 1 using pBR322 as substrate assessed as inhibition of conversion of supercoiled pBR322 to relaxed form at 20 uM after 30 mins by ethidium bromide staining-based electrophoresis analysis; outline: as §1
[3] = biological target: DNA topoisomerase 2-alpha (Homo sapiens) (UniProt P11388); assay: Inhibition of human recombinant DNA topoisomerse 2 alpha using pBR322 as substrate assessed as inhibition of conversion of supercoiled pBR322 to relaxed form at 100 uM after 30 mins by ethidium bromide staining-based electrophoresis analysis
Chain of DNA topoisomerase 2-alpha (Homo sapiens) (P11388 whole entry): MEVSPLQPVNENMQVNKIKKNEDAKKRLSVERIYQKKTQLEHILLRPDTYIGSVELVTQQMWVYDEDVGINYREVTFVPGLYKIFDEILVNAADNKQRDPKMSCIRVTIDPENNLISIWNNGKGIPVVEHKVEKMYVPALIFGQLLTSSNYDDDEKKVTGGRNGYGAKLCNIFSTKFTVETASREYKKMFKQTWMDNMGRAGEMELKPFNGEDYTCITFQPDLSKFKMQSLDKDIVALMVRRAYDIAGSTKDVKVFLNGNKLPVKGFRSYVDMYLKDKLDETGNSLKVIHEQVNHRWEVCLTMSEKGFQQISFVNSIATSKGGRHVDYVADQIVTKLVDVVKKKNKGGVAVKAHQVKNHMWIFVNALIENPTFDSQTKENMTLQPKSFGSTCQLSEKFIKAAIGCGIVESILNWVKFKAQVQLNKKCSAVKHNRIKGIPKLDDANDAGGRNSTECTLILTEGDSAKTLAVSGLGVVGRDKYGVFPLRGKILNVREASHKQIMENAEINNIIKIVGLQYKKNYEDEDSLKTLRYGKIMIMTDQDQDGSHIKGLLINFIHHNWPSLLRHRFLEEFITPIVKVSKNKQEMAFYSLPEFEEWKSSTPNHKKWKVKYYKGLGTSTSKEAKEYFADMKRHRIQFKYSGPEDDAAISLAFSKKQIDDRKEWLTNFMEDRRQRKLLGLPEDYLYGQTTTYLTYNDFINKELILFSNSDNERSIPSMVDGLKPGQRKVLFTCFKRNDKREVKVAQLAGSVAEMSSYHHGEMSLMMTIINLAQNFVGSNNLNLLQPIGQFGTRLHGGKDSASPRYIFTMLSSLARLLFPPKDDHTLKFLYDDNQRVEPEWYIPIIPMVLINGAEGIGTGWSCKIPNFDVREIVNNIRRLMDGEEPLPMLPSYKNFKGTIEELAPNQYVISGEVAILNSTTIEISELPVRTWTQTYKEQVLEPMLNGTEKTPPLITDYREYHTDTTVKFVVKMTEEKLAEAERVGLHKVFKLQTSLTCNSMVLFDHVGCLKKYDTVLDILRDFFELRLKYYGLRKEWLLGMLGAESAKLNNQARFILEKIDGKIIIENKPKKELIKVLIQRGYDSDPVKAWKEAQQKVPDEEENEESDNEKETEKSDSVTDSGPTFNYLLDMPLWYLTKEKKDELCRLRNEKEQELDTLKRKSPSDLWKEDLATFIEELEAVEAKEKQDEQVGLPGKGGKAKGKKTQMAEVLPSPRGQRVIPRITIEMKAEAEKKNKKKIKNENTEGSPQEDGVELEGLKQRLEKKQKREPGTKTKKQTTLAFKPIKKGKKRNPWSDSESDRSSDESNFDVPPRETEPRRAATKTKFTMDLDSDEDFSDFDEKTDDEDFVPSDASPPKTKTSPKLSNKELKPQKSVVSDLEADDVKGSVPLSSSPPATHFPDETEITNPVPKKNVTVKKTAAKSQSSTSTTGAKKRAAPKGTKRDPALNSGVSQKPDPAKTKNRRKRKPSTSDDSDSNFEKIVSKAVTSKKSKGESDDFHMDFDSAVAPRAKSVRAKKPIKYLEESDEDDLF
Outline: (§2)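 Supercoiled pBR322 (200 ng) with 1 unit human topo IIα, 30 min at 30 °C. Buffer: 10 mM Tris-HCl pH 7.9, 50 mM NaCl, 5 mM MgCl2, 1 mM EDTA, 1 mM ATP, 15 μg/mL BSA. Stopped with EDTA. 1% agarose gel at 25 V for 4 h in TAE, ethidium bromide stain, supercoiled DNA quantitated under UV.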

[4] = biological target: DNA topoisomerase 2-alpha (Homo sapiens) (UniProt P11388); assay: Inhibition of human recombinant DNA topoisomerse 2 alpha using pBR322 as substrate assessed as inhibition of conversion of supercoiled pBR322 to relaxed form at 20 uM after 30 mins by ethidium bromide staining-based electrophoresis analysis; outline: as §2
HCT-15 = assay: Cytotoxicity against human HCT15 cells incubated from day 2 to day 4 by CCK8 assay; assay type: functional, cell-based
Outline: (§3)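 Cells seeded at 2~4 × 10^4 per well and grown overnight in medium with 10% FBS at 37 °C, 5% CO2. Day 2: FBS starvation 4 h, then medium with graded compound concentrations. Day 4: CCK-8 added for 4 h more, absorbance read at 450 nm. IC50 from four-parameter logistic fit. Mean ± S.D. of three experiments run in triplicate.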

T47D = assay: Cytotoxicity against human T47D cells incubated from day 2 to day 4 by CCK8 assay; assay type: functional, cell-based; outline: as §3
DU-145 = assay: Cytotoxicity against human DU145 cells incubated from day 2 to day 4 by CCK8 assay; assay type: functional, cell-based; outline: as §3
HeLa = assay: Cytotoxicity against human HeLa cells incubated from day 2 to day 4 by CCK8 assay; assay type: functional, cell-based; outline: as §3

inhibition [1] | inhibition [2] | inhibition [3] | inhibition [4] | Structure (SMILES) | pIC50 (HCT-15) | pIC50 (T47D) | pIC50 (DU-145) | pIC50 (HeLa)
69.1% | 0% | 40.1% | 21.4% | Oc1ccc(-c2cc(-c3cccs3)c3c(n2)-c2ccccc2C3)cc1 | < 4.30 | < 4.30 | < 4.30 | < 4.30
4.1% |  |  |  | c1ccc(-c2cc(-c3cccnc3)c3c(n2)-c2ccccc2C3)cc1 | < 4.30 | < 4.30 | < 4.30 | < 4.30
69.2% | 0% | 56.2% | 19.3% | Oc1cccc(-c2cc(-c3ccoc3)c3c(n2)-c2ccccc2C3)c1 | < 4.30 | < 4.30 | 4.54 | 6.03
70.9% | 3.8% | 3.5% |  | Oc1ccccc1-c1cc(-c2cccnc2)c2c(n1)-c1ccccc1C2 | < 4.30 | < 4.30 | < 4.30 | < 4.30
 |  |  |  | CC[C@@]1(O)C(=O)OCc2c1cc1n(c2=O)Cc2cc3ccccc3nc2-1 [CAMPTOTHECIN] | 6.28 | 6.51 |  | 6.39
52.8% | 4.9% | 9.1% |  | Oc1ccccc1-c1cc(-c2ccccn2)c2c(n1)-c1ccccc1C2 | < 4.30 | < 4.30 | < 4.30 | < 4.30
3.4% |  | 16.7% |  | c1ccc(-c2cc(-c3ccsc3)c3c(n2)-c2ccccc2C3)cc1 | 4.50 | < 4.30 | 5.79 | 4.53
 |  |  |  | COc1cc([C@@H]2c3cc4c(cc3[C@@H](O[C@@H]3O[C@@H]5CO[C@@H](C)O[C@H]5[C@H](O)[C@H]3O)[C@H]3COC(=O)[C@H]23)OCO4)cc(OC)c1O [ETOPOSIDE] |  | 6.15 |  | 
 |  |  |  | COc1cccc2c1C(=O)c1c(O)c3c(c(O)c1C2=O)C[C@@](O)(C(=O)CO)C[C@@H]3O[C@H]1C[C@H](N)[C@H](O)[C@H](C)O1 [DOXORUBICIN HYDROCHLORIDE] |  |  | 5.99 | 
58.3% | 2.4% | 11.7% |  | Oc1ccccc1-c1cc(-c2ccco2)c2c(n1)-c1ccccc1C2 | < 4.30 | < 4.30 | < 4.30 | < 4.30
0% |  | 19.6% | 15.1% | c1ccc(-c2cc(-c3ccoc3)c3c(n2)-c2ccccc2C3)cc1 | 5.82 | 4.45 | 4.33 | 4.62
51.1% | 0% | 31.5% | 21.9% | Oc1ccccc1-c1cc(-c2cccs2)c2c(n1)-c1ccccc1C2 | < 4.30 | < 4.30 | < 4.30 | < 4.30
73% | 8.7% | 44.5% | 25.9% | c1ccc(-c2cc(-c3ccco3)c3c(n2)-c2ccccc2C3)cc1 | 4.95 | 4.97 | 5.30 | 5.85
3.3% |  |  |  | c1ccc(-c2cc(-c3ccncc3)c3c(n2)-c2ccccc2C3)cc1 | < 4.30 | < 4.30 | < 4.30 | < 4.30
68.5% | 1.7% | 50.6% | 30.6% | Oc1cccc(-c2cc(-c3cccnc3)c3c(n2)-c2ccccc2C3)c1 | < 4.30 | < 4.30 | < 4.30 | 5.33
54.8% | 2.7% | 59.9% | 44.2% | Oc1ccc(-c2cc(-c3ccco3)c3c(n2)-c2ccccc2C3)cc1 | < 4.30 | < 4.30 | < 4.30 | < 4.30
61.2% | 4.7% | 18.2% |  | Oc1ccc(-c2cc(-c3ccccn3)c3c(n2)-c2ccccc2C3)cc1 | < 4.30 | < 4.30 | < 4.30 | < 4.30
76.9% | 0% | 77.2% | 37% | Oc1cccc(-c2cc(-c3ccsc3)c3c(n2)-c2ccccc2C3)c1 | 5.17 | 6.03 | 5.64 | 5.76
3.6% |  | 16.4% |  | c1ccc(-c2cc(-c3ccccn3)c3c(n2)-c2ccccc2C3)cc1 | < 4.30 | 4.35 | 4.88 | 4.73
63.5% | 0% | 40.4% | 36.9% | Oc1ccc(-c2cc(-c3ccoc3)c3c(n2)-c2ccccc2C3)cc1 | < 4.30 | < 4.30 | < 4.30 | < 4.30
90.1% | 0% | 36.9% | 0% | Oc1ccc(-c2cc(-c3ccsc3)c3c(n2)-c2ccccc2C3)cc1 | < 4.30 | < 4.30 | < 4.30 | < 4.30
50.6% | 0.5% | 51.7% | 39.2% | Oc1ccccc1-c1cc(-c2ccoc2)c2c(n1)-c1ccccc1C2 | < 4.30 | < 4.30 | < 4.30 | < 4.30
5.9% |  | 48.5% | 19.7% | Oc1cccc(-c2cc(-c3ccccn3)c3c(n2)-c2ccccc2C3)c1 | < 4.30 | < 4.30 | < 4.30 | 5.51
59.7% | 2.4% | 28.3% |  | Oc1ccc(-c2cc(-c3cccnc3)c3c(n2)-c2ccccc2C3)cc1 | < 4.30 | < 4.30 | < 4.30 | < 4.30
68.7% | 2.3% | 5.1% |  | Oc1ccccc1-c1cc(-c2ccncc2)c2c(n1)-c1ccccc1C2 | < 4.30 | < 4.30 | 4.40 | < 4.30
59.7% | 5.5% | 78.2% | 44.5% | Oc1cccc(-c2cc(-c3ccco3)c3c(n2)-c2ccccc2C3)c1 | 5.80 | 5.17 | 5.36 | 5.44
49.8% | 1.5% | 8.4% |  | Oc1cccc(-c2cc(-c3ccncc3)c3c(n2)-c2ccccc2C3)c1 | < 4.30 | < 4.30 | < 4.30 | < 4.30
87.8% | 0% | 46.8% | 23.2% | Oc1ccccc1-c1cc(-c2ccsc2)c2c(n1)-c1ccccc1C2 | < 4.30 | < 4.30 | 4.44 | < 4.30
3.7% |  | 16.8% |  | c1ccc(-c2cc(-c3cccs3)c3c(n2)-c2ccccc2C3)cc1 | < 4.30 | 4.57 | 5.03 | 4.51
72.4% | 0.7% | 27.1% |  | Oc1ccc(-c2cc(-c3ccncc3)c3c(n2)-c2ccccc2C3)cc1 | < 4.30 | < 4.30 | < 4.30 | < 4.30
